Results as given in the M2OR odorant receptor database.

Biological target: T1, OR8D1 (Homo sapiens) (UniProt Q8WZ84)
T1 sequence (whole entry): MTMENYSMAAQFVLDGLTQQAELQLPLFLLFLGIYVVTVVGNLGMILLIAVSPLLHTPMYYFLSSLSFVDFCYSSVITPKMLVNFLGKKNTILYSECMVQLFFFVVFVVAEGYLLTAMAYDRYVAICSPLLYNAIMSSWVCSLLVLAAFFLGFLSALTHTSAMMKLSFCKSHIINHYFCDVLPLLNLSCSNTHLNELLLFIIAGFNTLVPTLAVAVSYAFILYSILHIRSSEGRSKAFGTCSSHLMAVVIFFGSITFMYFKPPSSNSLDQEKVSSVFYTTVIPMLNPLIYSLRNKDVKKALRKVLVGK
Conditions: stereoisomer not certain
Method in brief: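 Each entry records the cell line, G-protein, co-transfected protein and tags used. Methods varied with the source, often transient luciferase assays in mammalian cell lines. A receptor–molecule pair is called responsive (active) if the original authors judged its signal statistically different from baseline and non-responsive (inactive) otherwise.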

Odorant receptor agonist call, inactive:
CCCCC=CC=O, CCC(=O)C(C)=O, CC=CC(=O)C(C)CC (configuration not stated), CCCCCCCC(C)=O, CCCCC(=O)O, CSCCC=O, CC(=O)OCCc1ccccc1, CC=CC(=O)C1=C(C)CCCC1(C)C, CSSSC, COC(=O)C=Cc1ccccc1, Cc1cccc(O)c1, CCCSSSC, CCCCC(C)CCC(=O)O (configuration not stated), Cc1c[nH]c2ccccc12, CC(=O)C=CC1=C(C)CCCC1(C)C, CCc1cccc(O)c1, CCCC(=O)C(C)CC (configuration not stated), C=C(C)c1ccc(C)cc1, CCOC(C)OCC, CCCCC(CC)CCC(=O)O (configuration not stated), CC=Cc1ccc(OC)cc1, COc1ccc(C)cc1O, CCC=O, CCCC(=O)OC, CC(C)c1ccc(C=O)cc1, CCCCCCCC(=O)[O-].[H+], Cc1occc1S, CCOC(=O)CCSC, CCC=CCCOC(C)=O, CCC=CCC=O, CCC(C)CO (configuration not stated), CCCCCCC(=O)[O-].[H+], Cc1cccc(C)c1O, C=CC(=O)CC=CCC, CSCCCO, CCC(S)C(C)=O (configuration not stated), CC(=O)C1=NCCS1
